Assay results reported in ChEMBL document CHEMBL3351833, “Synthesis and Biological Evaluation of Pyrazolo[1,5-a]pyrimidine Compounds as Potent and Selective Pim-1 Inhibitors” (ACS Med Chem Lett, 2015).
pEC50, pIC50: −log10 of the molar value.

How the values were obtained:
[1] = target: Serine/threonine-protein kinase pim-2 (Homo sapiens, UniProt Q9P1W9); assay: Inhibition of Pim2 (unknown origin) using luciferase-luciferin based ATP detection reagent by Kinase-Glo assay; details: for pIC50: read-out: IC50
Serine/threonine-protein kinase pim-2, sequence (Q9P1W9 whole entry): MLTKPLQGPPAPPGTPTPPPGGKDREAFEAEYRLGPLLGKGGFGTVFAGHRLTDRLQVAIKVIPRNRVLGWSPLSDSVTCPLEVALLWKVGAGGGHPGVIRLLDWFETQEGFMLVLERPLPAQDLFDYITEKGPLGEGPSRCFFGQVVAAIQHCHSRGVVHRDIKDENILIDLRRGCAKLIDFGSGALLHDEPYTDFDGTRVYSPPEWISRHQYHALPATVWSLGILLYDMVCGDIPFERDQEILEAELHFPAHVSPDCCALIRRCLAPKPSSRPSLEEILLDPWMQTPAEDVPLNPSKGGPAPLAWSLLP

[2] = target: T1, Receptor-type tyrosine-protein kinase FLT3 (Homo sapiens, UniProt P36888); assay: Inhibition of human Flt3 (unknown origin)
T1 sequence (P36888 whole entry): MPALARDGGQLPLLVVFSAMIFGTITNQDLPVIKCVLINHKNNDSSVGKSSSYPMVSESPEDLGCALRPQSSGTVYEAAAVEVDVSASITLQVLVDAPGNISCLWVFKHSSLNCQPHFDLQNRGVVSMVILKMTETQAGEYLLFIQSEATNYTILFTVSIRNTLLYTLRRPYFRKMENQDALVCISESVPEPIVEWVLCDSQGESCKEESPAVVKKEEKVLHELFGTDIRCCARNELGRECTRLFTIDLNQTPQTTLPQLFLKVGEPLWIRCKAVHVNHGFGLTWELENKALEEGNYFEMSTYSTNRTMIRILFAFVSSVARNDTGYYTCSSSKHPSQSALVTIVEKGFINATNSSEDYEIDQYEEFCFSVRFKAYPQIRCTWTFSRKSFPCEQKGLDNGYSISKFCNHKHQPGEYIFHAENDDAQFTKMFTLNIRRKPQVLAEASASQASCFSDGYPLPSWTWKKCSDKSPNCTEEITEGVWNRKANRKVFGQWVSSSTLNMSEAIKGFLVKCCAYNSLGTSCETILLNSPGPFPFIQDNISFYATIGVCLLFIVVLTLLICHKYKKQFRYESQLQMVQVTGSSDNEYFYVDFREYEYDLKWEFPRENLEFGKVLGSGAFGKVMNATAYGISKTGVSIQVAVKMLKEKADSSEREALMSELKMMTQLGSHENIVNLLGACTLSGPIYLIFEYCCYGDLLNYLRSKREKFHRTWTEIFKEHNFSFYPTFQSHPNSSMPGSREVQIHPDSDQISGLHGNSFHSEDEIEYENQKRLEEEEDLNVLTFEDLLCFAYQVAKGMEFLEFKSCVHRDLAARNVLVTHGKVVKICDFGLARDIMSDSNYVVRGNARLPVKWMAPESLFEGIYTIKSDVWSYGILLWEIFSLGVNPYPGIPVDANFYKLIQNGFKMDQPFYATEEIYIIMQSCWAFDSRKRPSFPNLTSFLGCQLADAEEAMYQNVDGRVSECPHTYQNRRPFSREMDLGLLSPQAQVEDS

[3] = target: T2, Serine/threonine-protein kinase pim-1 (Homo sapiens, UniProt P11309); assay: Inhibition of Pim1 (unknown origin) using luciferase-luciferin based ATP detection reagent by Kinase-Glo assay
Target sequence in this assay (P11309 whole entry): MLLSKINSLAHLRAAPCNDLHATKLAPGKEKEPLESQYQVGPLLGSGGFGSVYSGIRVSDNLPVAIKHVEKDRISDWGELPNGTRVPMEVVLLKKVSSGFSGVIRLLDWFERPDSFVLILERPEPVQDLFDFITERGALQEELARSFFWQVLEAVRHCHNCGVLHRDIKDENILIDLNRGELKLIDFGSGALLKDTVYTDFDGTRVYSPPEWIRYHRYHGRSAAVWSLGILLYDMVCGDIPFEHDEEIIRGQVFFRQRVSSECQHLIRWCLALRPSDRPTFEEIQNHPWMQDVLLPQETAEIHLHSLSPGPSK

[4] = target: Tyrosine-protein kinase Lck (Homo sapiens) (UniProt P06239); assay: Inhibition of LCK (unknown origin) at 1 uM
Tyrosine-protein kinase Lck (Homo sapiens), sequence (P06239 2-509 limits assumed): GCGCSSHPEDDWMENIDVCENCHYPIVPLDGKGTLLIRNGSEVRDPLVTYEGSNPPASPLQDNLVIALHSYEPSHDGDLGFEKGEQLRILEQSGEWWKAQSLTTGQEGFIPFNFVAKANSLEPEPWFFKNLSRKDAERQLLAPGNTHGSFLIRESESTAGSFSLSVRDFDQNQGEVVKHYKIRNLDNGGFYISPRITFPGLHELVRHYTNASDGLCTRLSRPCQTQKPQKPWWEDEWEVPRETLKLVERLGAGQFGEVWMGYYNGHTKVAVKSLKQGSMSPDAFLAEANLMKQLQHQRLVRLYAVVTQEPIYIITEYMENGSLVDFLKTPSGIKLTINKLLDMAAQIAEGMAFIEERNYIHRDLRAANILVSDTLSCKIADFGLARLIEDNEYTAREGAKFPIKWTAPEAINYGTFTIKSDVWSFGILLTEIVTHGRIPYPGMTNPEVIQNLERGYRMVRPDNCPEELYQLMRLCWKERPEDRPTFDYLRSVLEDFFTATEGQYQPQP

[5] = target: T2, Serine/threonine-protein kinase pim-1; assay: Inhibition of Pim1 (unknown origin) using luciferase-luciferin based ATP detection reagent at 1 uM by Kinase-Glo assay
Target sequence in this assay (P11309 whole entry, looked up): as the sequence (P11309 whole entry) above

[6] = target: Macrophage colony-stimulating factor 1 receptor (Homo sapiens) (UniProt P07333); assay: Inhibition of FMS (unknown origin) at 1 uM
Macrophage colony-stimulating factor 1 receptor (Homo sapiens), sequence (P07333 whole entry): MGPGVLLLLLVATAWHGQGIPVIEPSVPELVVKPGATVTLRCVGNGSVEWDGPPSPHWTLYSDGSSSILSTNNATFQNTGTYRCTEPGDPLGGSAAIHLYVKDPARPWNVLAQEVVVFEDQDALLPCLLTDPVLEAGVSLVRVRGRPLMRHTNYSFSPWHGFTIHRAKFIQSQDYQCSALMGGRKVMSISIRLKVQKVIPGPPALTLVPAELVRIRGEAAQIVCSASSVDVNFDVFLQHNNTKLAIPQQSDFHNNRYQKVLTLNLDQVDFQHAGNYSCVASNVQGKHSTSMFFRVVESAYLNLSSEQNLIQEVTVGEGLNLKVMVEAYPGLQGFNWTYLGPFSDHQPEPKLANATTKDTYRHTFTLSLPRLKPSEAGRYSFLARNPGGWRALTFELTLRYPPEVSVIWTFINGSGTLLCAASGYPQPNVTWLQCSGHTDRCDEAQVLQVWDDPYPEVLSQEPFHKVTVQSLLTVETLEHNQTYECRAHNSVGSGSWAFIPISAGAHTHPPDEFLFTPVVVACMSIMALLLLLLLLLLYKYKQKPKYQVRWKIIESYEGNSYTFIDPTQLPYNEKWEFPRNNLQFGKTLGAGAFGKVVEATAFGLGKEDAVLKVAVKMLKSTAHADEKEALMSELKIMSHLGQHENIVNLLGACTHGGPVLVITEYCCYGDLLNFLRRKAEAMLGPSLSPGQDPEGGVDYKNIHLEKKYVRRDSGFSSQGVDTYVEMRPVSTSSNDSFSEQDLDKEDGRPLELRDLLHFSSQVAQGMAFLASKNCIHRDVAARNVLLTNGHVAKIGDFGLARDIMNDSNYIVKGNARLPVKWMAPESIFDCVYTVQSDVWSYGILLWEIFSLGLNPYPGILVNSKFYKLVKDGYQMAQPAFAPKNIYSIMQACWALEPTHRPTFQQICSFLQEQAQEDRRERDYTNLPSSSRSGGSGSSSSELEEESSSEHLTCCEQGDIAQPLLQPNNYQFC

[7] = Growth inhibition of human UM-UC-3 cells after 24 hrs by Clonogenic cell survival assay; format: functional, cell-based; details: UMUC3, 24 h
Procedure, shortened: (§1)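 Two-dimensional colony formation (clonogenic survival) of human UM-UC-3 bladder carcinoma and HSC-3 oral squamous carcinoma cells, assessing the cytostatic effect on colony growth.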

[8] = target: BDNF/NT-3 growth factors receptor (Homo sapiens) (UniProt Q16620); assay: Inhibition of TRKB (unknown origin) at 1 uM
BDNF/NT-3 growth factors receptor (Homo sapiens), sequence (Q16620 32-822 limits assumed): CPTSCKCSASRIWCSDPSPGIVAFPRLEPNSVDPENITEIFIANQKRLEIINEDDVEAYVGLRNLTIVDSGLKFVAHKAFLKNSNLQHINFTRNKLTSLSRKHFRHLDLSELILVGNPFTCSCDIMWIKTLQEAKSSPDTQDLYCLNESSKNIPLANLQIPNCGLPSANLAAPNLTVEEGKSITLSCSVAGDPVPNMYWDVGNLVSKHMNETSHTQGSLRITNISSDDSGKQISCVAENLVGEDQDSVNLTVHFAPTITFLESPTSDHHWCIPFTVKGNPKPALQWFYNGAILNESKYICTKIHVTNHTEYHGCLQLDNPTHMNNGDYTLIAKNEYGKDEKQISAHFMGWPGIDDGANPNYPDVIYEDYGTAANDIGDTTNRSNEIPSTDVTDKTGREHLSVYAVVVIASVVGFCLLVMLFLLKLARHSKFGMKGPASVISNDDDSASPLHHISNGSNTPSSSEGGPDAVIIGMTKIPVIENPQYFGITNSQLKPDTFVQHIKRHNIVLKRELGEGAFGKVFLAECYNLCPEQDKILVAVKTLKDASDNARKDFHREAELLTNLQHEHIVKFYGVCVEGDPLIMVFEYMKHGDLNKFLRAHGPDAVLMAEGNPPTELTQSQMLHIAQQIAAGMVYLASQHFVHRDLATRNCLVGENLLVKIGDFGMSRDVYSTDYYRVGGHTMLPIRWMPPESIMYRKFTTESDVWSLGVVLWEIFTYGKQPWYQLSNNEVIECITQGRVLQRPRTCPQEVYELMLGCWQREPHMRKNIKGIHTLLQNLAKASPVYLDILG

[9] = target: Proto-oncogene tyrosine-protein kinase Src (Homo sapiens) (UniProt P12931); assay: Inhibition of c-Src (unknown origin) at 1 uM
[10] = target: T3, Homeodomain-interacting protein kinase 4 (Homo sapiens) (UniProt Q8NE63); assay: Inhibition of HIPK4 (unknown origin) at 1 uM
T3 sequence (whole entry): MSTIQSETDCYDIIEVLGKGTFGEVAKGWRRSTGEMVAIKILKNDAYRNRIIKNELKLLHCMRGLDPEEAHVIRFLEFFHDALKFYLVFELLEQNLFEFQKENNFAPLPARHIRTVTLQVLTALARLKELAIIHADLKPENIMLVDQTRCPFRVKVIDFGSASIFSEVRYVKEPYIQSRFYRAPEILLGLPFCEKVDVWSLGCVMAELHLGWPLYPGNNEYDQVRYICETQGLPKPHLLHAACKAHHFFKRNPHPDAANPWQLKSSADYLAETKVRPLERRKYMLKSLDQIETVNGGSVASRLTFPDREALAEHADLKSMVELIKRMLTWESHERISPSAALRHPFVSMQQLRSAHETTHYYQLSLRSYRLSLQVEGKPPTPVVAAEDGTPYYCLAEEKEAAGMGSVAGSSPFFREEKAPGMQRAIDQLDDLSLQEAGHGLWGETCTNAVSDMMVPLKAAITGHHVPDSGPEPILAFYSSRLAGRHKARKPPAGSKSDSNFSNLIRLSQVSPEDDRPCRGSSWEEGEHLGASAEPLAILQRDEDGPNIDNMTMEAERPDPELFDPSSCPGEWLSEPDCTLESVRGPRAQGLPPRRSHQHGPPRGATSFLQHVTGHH

[11] = target: Receptor-type tyrosine-protein kinase FLT3 (Homo sapiens) (UniProt P36888); details: 1 uM
[12] = target: T4, Serine/threonine-protein kinase haspin (Homo sapiens) (UniProt Q8TF76); assay: Inhibition of Haspin (unknown origin) at 1 uM
T4 sequence (whole entry): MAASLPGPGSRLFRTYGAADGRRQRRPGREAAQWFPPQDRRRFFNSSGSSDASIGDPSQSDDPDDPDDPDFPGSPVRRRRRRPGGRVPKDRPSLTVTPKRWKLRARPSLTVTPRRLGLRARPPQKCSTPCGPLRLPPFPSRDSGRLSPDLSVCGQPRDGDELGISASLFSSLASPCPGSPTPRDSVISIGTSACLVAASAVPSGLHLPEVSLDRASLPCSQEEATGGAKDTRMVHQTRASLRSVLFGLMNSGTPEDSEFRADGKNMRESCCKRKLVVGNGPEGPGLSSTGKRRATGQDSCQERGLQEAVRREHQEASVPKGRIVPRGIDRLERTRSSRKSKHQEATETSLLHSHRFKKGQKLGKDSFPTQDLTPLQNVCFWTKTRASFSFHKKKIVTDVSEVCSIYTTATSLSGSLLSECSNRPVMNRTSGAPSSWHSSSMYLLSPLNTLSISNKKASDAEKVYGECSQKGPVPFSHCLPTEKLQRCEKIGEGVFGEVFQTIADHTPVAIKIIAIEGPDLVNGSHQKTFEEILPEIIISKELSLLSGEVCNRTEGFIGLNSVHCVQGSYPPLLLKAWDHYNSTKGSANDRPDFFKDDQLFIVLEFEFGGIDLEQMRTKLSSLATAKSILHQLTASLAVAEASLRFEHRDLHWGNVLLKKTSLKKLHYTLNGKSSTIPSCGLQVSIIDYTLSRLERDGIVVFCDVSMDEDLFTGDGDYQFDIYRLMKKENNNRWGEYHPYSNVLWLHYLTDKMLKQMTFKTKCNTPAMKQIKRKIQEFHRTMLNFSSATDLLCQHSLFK

[13] = target: Tyrosine-protein kinase JAK2 (Homo sapiens) (UniProt O60674); assay: Inhibition of JAK2 (unknown origin) at 1 uM
[14] = target: NT-3 growth factor receptor (Homo sapiens) (UniProt Q16288); assay: Inhibition of TRKC (unknown origin) at 1 uM
[15] = target: Tyrosine-protein kinase Fyn (Homo sapiens) (UniProt P06241); assay: Inhibition of FYN (unknown origin) at 1 uM
Tyrosine-protein kinase Fyn (Homo sapiens), sequence (P06241 2-537 limits assumed): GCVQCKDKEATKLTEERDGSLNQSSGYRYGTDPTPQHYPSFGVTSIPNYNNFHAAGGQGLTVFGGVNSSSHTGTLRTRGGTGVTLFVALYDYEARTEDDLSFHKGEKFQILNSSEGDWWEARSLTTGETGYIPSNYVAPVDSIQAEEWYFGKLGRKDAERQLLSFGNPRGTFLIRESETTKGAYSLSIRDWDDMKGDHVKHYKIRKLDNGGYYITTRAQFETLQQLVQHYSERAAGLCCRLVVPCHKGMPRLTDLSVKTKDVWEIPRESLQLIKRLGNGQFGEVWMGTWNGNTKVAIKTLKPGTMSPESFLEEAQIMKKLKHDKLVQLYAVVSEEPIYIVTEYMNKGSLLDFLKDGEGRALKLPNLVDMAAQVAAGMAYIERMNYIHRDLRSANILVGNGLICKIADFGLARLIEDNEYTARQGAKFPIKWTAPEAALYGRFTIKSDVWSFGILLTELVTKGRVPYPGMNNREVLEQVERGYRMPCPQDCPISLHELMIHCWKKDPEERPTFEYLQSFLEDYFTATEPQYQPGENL

[16] = target: T5, Muscle, skeletal receptor tyrosine-protein kinase (Homo sapiens) (UniProt O15146); assay: Inhibition of MUSK (unknown origin) at 1 uM
T5 sequence (whole entry): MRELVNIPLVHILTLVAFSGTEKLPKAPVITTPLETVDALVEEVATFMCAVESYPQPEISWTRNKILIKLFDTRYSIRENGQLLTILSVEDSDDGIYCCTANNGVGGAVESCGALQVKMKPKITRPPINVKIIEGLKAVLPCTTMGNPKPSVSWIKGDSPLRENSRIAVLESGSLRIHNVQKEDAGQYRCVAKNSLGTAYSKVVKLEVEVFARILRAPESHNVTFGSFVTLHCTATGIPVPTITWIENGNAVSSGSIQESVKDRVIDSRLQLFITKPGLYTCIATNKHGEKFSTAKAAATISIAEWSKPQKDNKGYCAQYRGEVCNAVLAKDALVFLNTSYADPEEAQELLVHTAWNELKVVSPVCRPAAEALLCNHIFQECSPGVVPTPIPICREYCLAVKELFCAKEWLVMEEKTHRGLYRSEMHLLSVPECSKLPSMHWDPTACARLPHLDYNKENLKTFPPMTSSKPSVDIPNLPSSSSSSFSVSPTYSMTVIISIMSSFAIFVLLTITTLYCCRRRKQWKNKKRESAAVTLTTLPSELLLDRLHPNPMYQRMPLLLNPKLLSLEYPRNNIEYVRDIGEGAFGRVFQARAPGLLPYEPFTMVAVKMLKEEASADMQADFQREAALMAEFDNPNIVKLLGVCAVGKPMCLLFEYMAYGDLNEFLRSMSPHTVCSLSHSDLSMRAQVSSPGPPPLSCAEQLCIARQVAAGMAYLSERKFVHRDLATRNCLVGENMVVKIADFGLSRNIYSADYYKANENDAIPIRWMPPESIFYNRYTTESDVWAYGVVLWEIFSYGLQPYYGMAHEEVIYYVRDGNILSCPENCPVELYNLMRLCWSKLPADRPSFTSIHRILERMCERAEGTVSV

[17] = Growth inhibition of human HSC3 cells after 24 hrs by Clonogenic cell survival assay; format: functional, cell-based; details: HSC-3, 24 h; procedure, shortened: as §1
[18] = target: High affinity nerve growth factor receptor (Homo sapiens) (UniProt P04629); assay: Inhibition of TRKA (unknown origin) at 1 uM
[19] = target: Tyrosine-protein kinase Yes (Homo sapiens) (UniProt P07947); assay: Inhibition of YES1 (unknown origin) at 1 uM
[20] = target: Homeodomain-interacting protein kinase 2 (Homo sapiens) (UniProt Q9H2X6); assay: Inhibition of HIPK2 (unknown origin) at 1 uM
Homeodomain-interacting protein kinase 2 (Homo sapiens), sequence (Q9H2X6 whole entry, looked up): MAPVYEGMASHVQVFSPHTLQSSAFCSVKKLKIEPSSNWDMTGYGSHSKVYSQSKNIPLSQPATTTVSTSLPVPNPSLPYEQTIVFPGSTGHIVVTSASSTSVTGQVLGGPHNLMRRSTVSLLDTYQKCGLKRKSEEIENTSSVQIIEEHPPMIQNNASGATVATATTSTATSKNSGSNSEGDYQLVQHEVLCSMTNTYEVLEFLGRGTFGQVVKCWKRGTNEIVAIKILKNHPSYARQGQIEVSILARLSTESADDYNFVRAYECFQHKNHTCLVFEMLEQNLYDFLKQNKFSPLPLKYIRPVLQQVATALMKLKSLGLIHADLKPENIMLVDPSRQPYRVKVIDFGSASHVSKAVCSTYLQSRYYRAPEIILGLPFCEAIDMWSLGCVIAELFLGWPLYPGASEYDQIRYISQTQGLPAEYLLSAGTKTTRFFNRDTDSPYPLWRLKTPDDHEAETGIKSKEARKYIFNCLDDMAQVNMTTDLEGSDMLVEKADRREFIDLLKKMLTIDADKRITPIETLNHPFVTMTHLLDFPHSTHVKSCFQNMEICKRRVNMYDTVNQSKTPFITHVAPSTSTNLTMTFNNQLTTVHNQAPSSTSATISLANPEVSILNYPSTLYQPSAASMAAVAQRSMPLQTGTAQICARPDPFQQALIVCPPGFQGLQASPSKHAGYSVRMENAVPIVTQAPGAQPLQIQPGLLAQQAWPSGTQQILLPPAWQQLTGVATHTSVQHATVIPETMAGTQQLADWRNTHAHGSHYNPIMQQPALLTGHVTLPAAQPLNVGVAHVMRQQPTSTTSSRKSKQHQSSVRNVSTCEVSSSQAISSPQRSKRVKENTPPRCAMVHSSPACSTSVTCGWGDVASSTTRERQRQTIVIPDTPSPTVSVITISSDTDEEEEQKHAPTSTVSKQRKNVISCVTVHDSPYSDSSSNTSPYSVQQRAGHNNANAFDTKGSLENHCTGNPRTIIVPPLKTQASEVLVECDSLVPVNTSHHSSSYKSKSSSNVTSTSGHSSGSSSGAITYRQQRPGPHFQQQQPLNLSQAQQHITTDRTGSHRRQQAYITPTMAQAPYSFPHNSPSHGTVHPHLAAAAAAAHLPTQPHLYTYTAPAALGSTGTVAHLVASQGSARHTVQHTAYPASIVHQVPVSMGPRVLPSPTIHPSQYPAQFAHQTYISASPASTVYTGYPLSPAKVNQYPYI

[21] = target: Voltage-gated inwardly rectifying potassium channel KCNH2 (Homo sapiens, UniProt Q12809); assay: Inhibition of human ERG expressed in CHO cells by automated patch clamp method; format: cell-based
[22] = target: Casein kinase II subunit alpha (Homo sapiens) (UniProt P68400); assay: Inhibition of CK2a (unknown origin) at 1 uM

## O[C@H]1CC[C@H](Nc2ccn3ncc(-c4cccc(Cl)c4)c3n2)CC1
[1]
  pIC50: 6.30

## O[C@H]1CC[C@H](Nc2ccn3ncc(-c4cccc(C(F)(F)F)c4)c3n2)CC1
[1]
  pIC50: 6.55
[2]
  pIC50: 7.28

## O=S1(=O)CCC(CNc2ccn3ncc(-c4cccc(Cl)c4)c3n2)CC1
[1]
  pIC50: 5.68

## CO[C@H]1CC[C@H](Nc2ccn3ncc(-c4cccc(Cl)c4)c3n2)CC1
[1]
  pIC50: 5.99

## O=S1(=O)CCC(Nc2ccn3ncc(-c4cccc(C(F)(F)F)c4)c3n2)CC1
[1]
  IC50: Not Active
[3]
  IC50: Not Active

## CO[C@H]1CC[C@H](Nc2ccn3ncc(-c4cccc(C(F)(F)F)c4)c3n2)CC1
[1]
  pIC50: 5.33

## CC(C)(O)[C@H]1CC[C@H](Nc2ccn3ncc(-c4cccc(Cl)c4)c3n2)CC1
[4]
  inhibition: > 80%
[5]
  inhibition: > 98%
[6]
  inhibition: > 50%
[7]
  pEC50: 6.04
[8]
  inhibition: > 90%
[1]
  pIC50: 6.64
[9]
  inhibition: > 50%
[10]
  inhibition: > 80%
[11]
  inhibition: > 90%
[2]
  pIC50: 6.90
[12]
  inhibition: > 80%
[13]
  inhibition: > 50%
[14]
  inhibition: 96%
[15]
  inhibition: > 50%
[16]
  inhibition: > 80%
[17]
  pEC50: 6.22
[18]
  inhibition: > 80%
[19]
  inhibition: > 50%
[20]
  inhibition: > 50%
[21]
  pIC50: < 4.52
[22]
  inhibition: > 50%

## Clc1cccc(-c2cnn3ccc(NCC4CCOCC4)nc23)c1
[1]
  pIC50: 5.79

## FC(F)(F)Oc1cccc(-c2cnn3ccc(NCC4CCOCC4)nc23)c1
[1]
  pIC50: 5.43
[3]; read-out: IC50
  pIC50: 6.20

## N[C@H]1CC[C@H](Nc2ccn3ncc(-c4cccc(Cl)c4)c3n2)CC1
[1]
  pIC50: 6.14

## CC(C)(O)[C@H]1CC[C@H](Nc2ccn3ncc(-c4cccc(OC(F)(F)F)c4)c3n2)CC1
[1]
  pIC50: 5.39

## C[C@]1(O)CC[C@H](Nc2ccn3ncc(-c4cccc(Cl)c4)c3n2)CC1
[1]
  pIC50: 5.90
